This is an account of results in ChEMBL document CHEMBL4680238, “Novel octapeptide-DTX prodrugs targeting MMP-7 as effective agents for the treatment of colorectal cancer with lower systemic toxicity” (Eur J Med Chem, 2020).

Each structure is given as a SMILES string. Residues, ends and D or L forms follow the SMILES beside them. *: point of attachment. X2 = CC(=O)O[C@@]12CO[C@@H]1C[C@H](O)[C@@]1(C)C(=O)[C@H](O)C3=C(C)[C@@H](OC(=O)[C@H](OC(=O)OCc4ccc(N*)cc4)[C@@H](NC(=O)OC(C)(C)C(F)(F)F)c4ccccc4)C[C@@](O)([C@@H](OC(=O)c4cccc(F)c4)[C@H]21)C3(C)C Some results are limits rather than exact numbers.

Data set [1] concerns HCT-116. The data set is described as follows: Antitumour activity against human HCT-116 cells xenografted in ip dosed BALB/c nude mouse assessed as tumour growth inhibition administered once for every 7 days for 14 days. It is filed as functional, organism-based. Conditions: time 14.0 day. An outline of the steps:
(§1)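 Male BALB/c nude mice received s.c. HCT116 cells (2 × 10^6 in 0.2 mL PBS). Once tumours reached 100-200 mm3, mice were randomized into groups of six. Dosing was ip, 0.1 mL/10 g, once every 7 days, in DMSO 0.5%/castor oil 5%/ethanol 5%/saline 89.5%; vehicle controls got solvent. Caliper volume V = L×W²×0.52 read every 2-3 days. Tumours excised and weighed on day 14.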

Data set [2] is described as follows: Toxicity in BALB/c nude mouse xenografted with human HCT-116 cells assessed as concentrated nucleus in liver at 11.17 mg/kg, ip administered once for every 7 days for 14 days by H and E staining based assay. It is filed as organism-based. Conditions: in vivo, 336 h, time 14 day. Summed up:
(§2)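 At the end of the 14-day ip xenograft study (HCT116, BALB/c nude), heart and liver were collected from vehicle and molar-equivalent dose groups. Tissues fixed in 10% formalin in PBS and stained with H&E. Liver examined at 400×, heart at 100×.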

Data set [3] can be described thus: Half life in Sprague-Dawley rat plasma t 50 ug/ml up to 72 hrs by RP-HPLC analysis. The data set is classed as ADME, cell-free. To be noted: dose 50 µg/ml.
A short description of data set [4]: Toxicity in BALB/c nude mouse xenografted with human HCT-116 cells assessed as necrosis in liver at 11.17 mg/kg, ip administered once for every 7 days for 14 days by H and E staining based assay. It is filed as organism-based. Conditions: in vivo, 336 h, time 14 day. Summed up:
as §2

The next data set deals with SW-620. The data set is described as follows: Cytotoxicity against human SW-620 cells assessed as reduction in cell viability after 72 hrs by MTT assay. It is filed as functional, cell-based. To be noted: SW-620, 72 h. Summed up: (§3)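 Cells seeded at 5000/well and precultured 1 day. HCT116 grown in McCoy's 5A + 10% FBS; SW620 and HEK293 in DMEM + 10% FBS; CCD18Co in DMEM + 15% FBS. Compounds from 0.1 M DMSO stocks were tested at 10^-10 to 10^-4 mol/L in sixplicate: HCT116 and HEK293 for 48 h, SW620 and CCD18Co for 72 h, at 37 °C, 5% CO2. MTT (5 mg/mL) added for 4 h, then A570 read; IC50 estimated.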

The test system of data set [5] is HCT-116. The data set is described as follows: Cytotoxicity against human HCT-116 cells assessed as reduction in cell viability after 48 hrs by MTT assay. It is filed as functional, cell-based. Conditions: HCT-116, 48 h. Summed up: as §3
Data set [6] is described as follows: Toxicity in BALB/c nude mouse xenografted with human HCT-116 cells assessed as reduction in body weight at 5.5 mg/kg, ip administered once for every 7 days for 14 days relative to control. It is filed as organism-based. Details: scale not given: the % may be the effect or the level left. To be noted: in vivo, 336 h, time 14 day. Summed up:
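HCT116 cells (2 × 10^6 in 0.2 mL PBS) inoculated subcutaneously into male BALB/c nude mice; at mean tumor volume 100-200 mm3, randomized, six mice per group. Dosed intraperitoneally once every 7 days in DMSO (0.5%)/castor oil (5%)/ethanol (5%)/saline (89.5%), 0.1 mL per 10 g; vehicle controls received solvent. Body weight monitored every other day or three days; mice weighed on day 14.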

A short description of data set [7]: Toxicity in BALB/c nude mouse xenografted with human HCT-116 cells assessed as disordered myocardial fiber in heart at 11.17 mg/kg, ip administered once for every 7 days for 14 days by H and E staining based assay. It is filed as organism-based. To be noted: in vivo, 336 h, time 14 day. Summed up: as §2
Data set [8] in a line: Toxicity in BALB/c nude mouse xenografted with human HCT-116 cells assessed as reduction in body weight at 22.2 mg/kg, ip administered once for every 7 days for 14 days relative to control. It is filed as organism-based. Further details: scale not given: the % may be the effect or the level left. To be noted: in vivo, 336 h, time 14 day. Summed up:
(§4)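 HCT116 s.c. xenografts in male BALB/c nude mice, n = 6 per group. Dosing was ip once every 7 days for 2 weeks in DMSO/castor oil/ethanol/saline; vehicle controls got solvent. Body weight recorded every other day or every three days. Weight loss taken at day 14. Mean ± SD.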

Data set [9] is described as follows: Half life of compound in PBS buffer at pH 7.4 at 50 ug/ml up to 72 hrs by RP-HPLC analysis. Conditions: dose 50 µg/ml. It is filed as physicochemical.
Data set [10] deals with HCT-116. Description: Antitumour activity against human HCT-116 cells xenografted in BALB/c nude mouse assessed as tumour growth inhibition at 11.1 mg/kg, ip administered once for every 7 days for 14 days relative to control. It is filed as functional. To be noted: HCT-116, ip, 336 h, time 14 day, read-out: TGI. Summed up: as §1
The subject of data set [11] is HCT-116. Description: Antitumour activity against human HCT-116 cells xenografted in BALB/c nude mouse assessed as tumour growth inhibition at 5.55 mg/kg, ip administered once for every 7 days for 14 days relative to control. It is filed as functional. To be noted: HCT-116, ip, 336 h, time 14 day, read-out: TGI. An outline of the steps: as §1
Data set [12] has as its system HCT-116. Description: Antitumour activity against human HCT-116 cells xenografted in BALB/c nude mouse assessed as tumour growth inhibition at 22.2 mg/kg, ip administered once for every 7 days for 14 days relative to control. It is filed as functional. To be noted: HCT-116, ip, 336 h, time 14 day, read-out: TGI. Summed up:
as §1

The next data set concerns HEK293. The data set is described as follows: Cytotoxicity against HEK293 cells assessed as reduction in cell viability after 48 hrs by MTT assay. It is filed as cell-based. To be noted: Homo sapiens, HEK293, 48 h. Summed up:
as §3

The nature of data set [13]: Toxicity in BALB/c nude mouse xenografted with human HCT-116 cells assessed as inflammatory cell invasion in heart at 11.17 mg/kg, ip administered once for every 7 days for 14 days by H and E staining based assay. The data set is classed as organism-based. To be noted: in vivo, 336 h, time 14 day. Summed up:
as §2

The subject of a further data set is CCD-18Co. Description: Cytotoxicity against human CCD-18Co cells assessed as reduction in cell viability after 72 hrs by MTT assay. The data set is classed as cell-based. Summed up:
as §3

A short description of data set [14]: Toxicity in BALB/c nude mouse xenografted with human HCT-116 cells assessed as reduction in body weight at 11.1 mg/kg, ip administered once for every 7 days for 14 days relative to control. It is filed as organism-based. Details: scale not given: the % may be the effect or the level left. To be noted: in vivo, 336 h, time 14 day. Summed up:
as §4

As to `CC[C@H](C)[C@H](NC(=O)CNC(=O)[C@H](CCC(N)=O)NC(=O)[C@@H]1CCCN1C(=O)CNC(C)=O)C(=O)N[C@@H](C)C(=O)N[C@@H](CCSC)C(=O)N[C@@H](CCC(N)=O)C(=O)N[C@@H](CC(C)C)C(=O)Nc1ccc(COC(=O)O[C@@H](C(=O)O[C@H]2C[C@@]3(O)[C@@H](OC(=O)c4cccc(F)c4)[C@@H]4[C@]5(OC(C)=O)CO[C@@H]5C[C@H](O)[C@@]4(C)C(=O)[C@H](O)C(=C2C)C3(C)C)[C@@H](NC(=O)OC(C)(C)C(F)(F)F)c2ccccc2)cc1` (Ac-GPQGIAMQL-X2), the TGI entry in the data set on HCT-116 [1] was “Dose-dependent effect”. Also, the Activity result in data set [2] was “Non-Toxic”; in data set [4] it was “Non-Toxic”; in [6], 4.6%; in data set [7] it was “Non-Toxic”; in [8], 8.7%; in data set [13], “Non-Toxic”. Moreover, the Activity in data set [14] was 8.5%. Further, the figures for the half-life at 50 ug/ml in data set [3] and in data set [9] were 43.8 h and more than 72 h, respectively. The half-maximal inhibitory concentration (IC50) in the data set with SW-620 is 6.59 µM; with HCT-116 [5], 0.0028 µM; with HEK293 it was 86.8 µM; with CCD-18Co, more than 200 µM. In the data set with HCT-116 [10], the inhibition in vivo at 11.1 mg/kg turned out to be 35.2%. In the data set on HCT-116 [11], the inhibition in vivo at 5.55 mg/kg came to 30.5%. Further, the inhibition in vivo at 22.2 mg/kg with HCT-116 [12] was 46.3%.
